One block for each compound: values may come before it. The source made the active and inactive calls. The rule behind the calls is not given here.
Tests used:
HUVEC [1] = assay: Inhibition of rhFGF2-induced HUVEC proliferation; assay type: functional, cell-based; settings: Homo sapiens; for minimal effective concentration: read-out: MEC
In short: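 HUVEC proliferation was induced with recombinant human FGF-2 in the presence of compound. Inhibition was reported as IC50 (μM) and as the minimum effective concentration.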

HUVEC [2] = assay: Cytotoxicity against HUVEC cells; assay type: cell-based; settings: human
In short: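 Cytotoxicity was taken from HUVEC proliferation run without rhFGF-2 stimulation, and the value was reported as the minimum cytotoxic concentration.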

[3] = biological target: RAC-alpha serine/threonine-protein kinase (Homo sapiens) (UniProt P31749); assay: Inhibition of recombinant human FGF2-induced AKT phosphorylation in HUVEC cells by Western blot; assay type: cell-based
HUVEC [4] = assay: Inhibition of recombinant human FGF2-induced ERK phosphorylation in HUVEC cells by Western blot; assay type: cell-based
[5] = biological target: c-Jun N-terminal kinase, JNK (Homo sapiens) (UniProt P45983+P53779+P45984); assay: Inhibition of recombinant human FGF2-induced JNK phosphorylation in HUVEC cells by Western blot; assay type: cell-based
[6] = biological target: Fibroblast growth factor receptor 1 (Homo sapiens, UniProt P11362); assay: Inhibition of human FGFR1 expressed in insect cells by HTRF method
[7] = biological target: Epidermal growth factor receptor (Homo sapiens, UniProt P00533)
HUVEC [8] = assay: Antiangiogenic activity in HUVEC cells assessed incomplete narrow tube formation after 4 hrs by tube formation assay; assay type: functional, cell-based; settings: Homo sapiens
In short: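 HUVEC seeded onto wells coated with Matrigel, with compound present at 1, 3, 10 and 25 μM; FGF-2-stimulated and untreated controls included. After 4 h at 37 °C, cultures were fixed with glutaraldehyde and the length of the capillary-like tubes was measured. Data are means + SD of four wells from a representative experiment.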

[9] = biological target: Vascular endothelial growth factor receptor 2 (Homo sapiens, UniProt P35968); assay: Inhibition of VEGFR2
[10] = biological target: Platelet-derived growth factor receptor beta (Homo sapiens, UniProt P09619); assay: Inhibition of PDGFRbeta
Chain of Platelet-derived growth factor receptor beta (P09619 whole entry): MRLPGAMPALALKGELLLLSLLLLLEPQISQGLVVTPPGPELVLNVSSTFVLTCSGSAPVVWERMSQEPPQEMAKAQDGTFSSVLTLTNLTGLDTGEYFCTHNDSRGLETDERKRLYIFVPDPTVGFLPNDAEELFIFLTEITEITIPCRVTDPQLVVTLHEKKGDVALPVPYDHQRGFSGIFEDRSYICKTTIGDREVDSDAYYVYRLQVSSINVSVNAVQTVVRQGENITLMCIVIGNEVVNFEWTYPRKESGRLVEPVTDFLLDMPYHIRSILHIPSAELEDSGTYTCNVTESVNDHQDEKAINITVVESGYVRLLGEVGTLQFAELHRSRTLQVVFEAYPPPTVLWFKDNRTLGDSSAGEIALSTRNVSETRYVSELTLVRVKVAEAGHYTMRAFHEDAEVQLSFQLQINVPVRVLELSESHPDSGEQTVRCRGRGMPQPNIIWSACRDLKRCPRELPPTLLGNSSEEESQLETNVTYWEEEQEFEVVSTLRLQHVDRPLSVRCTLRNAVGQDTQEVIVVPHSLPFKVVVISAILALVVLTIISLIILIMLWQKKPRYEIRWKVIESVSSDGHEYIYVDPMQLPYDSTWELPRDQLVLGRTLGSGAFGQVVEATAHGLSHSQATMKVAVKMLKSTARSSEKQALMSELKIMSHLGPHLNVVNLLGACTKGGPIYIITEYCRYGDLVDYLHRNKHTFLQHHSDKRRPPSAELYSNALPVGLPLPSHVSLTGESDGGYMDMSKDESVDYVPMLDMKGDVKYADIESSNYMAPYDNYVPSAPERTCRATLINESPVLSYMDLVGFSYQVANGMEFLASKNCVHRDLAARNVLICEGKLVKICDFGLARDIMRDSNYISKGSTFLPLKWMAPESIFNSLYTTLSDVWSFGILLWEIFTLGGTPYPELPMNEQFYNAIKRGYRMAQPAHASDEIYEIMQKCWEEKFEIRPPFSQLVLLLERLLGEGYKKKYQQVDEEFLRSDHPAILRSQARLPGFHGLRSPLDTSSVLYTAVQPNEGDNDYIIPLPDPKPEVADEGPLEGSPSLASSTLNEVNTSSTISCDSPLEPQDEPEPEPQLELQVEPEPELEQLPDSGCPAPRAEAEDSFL

Chain of Fibroblast growth factor receptor 1 (P11362 whole entry): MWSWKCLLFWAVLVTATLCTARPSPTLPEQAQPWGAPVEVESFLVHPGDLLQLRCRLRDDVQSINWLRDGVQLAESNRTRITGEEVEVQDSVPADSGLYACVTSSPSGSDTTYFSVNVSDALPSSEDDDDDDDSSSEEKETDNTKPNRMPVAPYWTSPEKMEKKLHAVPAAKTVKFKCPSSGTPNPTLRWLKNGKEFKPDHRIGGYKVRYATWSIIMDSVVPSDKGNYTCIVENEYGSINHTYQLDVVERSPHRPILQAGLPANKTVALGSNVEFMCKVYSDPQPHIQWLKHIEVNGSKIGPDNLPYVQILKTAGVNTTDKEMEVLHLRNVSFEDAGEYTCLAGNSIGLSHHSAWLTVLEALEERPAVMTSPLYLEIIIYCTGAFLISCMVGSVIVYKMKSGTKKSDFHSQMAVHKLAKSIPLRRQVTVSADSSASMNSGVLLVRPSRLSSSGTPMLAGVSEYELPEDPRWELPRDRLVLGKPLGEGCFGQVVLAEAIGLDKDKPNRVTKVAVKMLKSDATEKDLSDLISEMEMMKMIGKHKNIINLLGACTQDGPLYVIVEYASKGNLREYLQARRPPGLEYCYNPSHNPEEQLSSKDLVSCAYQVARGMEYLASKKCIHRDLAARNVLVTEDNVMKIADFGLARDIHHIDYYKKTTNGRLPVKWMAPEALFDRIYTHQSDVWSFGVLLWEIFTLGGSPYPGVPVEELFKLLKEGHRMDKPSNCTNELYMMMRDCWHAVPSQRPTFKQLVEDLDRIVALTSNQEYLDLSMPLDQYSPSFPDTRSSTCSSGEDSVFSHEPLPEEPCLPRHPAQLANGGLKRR
Chain of Epidermal growth factor receptor (P00533 whole entry): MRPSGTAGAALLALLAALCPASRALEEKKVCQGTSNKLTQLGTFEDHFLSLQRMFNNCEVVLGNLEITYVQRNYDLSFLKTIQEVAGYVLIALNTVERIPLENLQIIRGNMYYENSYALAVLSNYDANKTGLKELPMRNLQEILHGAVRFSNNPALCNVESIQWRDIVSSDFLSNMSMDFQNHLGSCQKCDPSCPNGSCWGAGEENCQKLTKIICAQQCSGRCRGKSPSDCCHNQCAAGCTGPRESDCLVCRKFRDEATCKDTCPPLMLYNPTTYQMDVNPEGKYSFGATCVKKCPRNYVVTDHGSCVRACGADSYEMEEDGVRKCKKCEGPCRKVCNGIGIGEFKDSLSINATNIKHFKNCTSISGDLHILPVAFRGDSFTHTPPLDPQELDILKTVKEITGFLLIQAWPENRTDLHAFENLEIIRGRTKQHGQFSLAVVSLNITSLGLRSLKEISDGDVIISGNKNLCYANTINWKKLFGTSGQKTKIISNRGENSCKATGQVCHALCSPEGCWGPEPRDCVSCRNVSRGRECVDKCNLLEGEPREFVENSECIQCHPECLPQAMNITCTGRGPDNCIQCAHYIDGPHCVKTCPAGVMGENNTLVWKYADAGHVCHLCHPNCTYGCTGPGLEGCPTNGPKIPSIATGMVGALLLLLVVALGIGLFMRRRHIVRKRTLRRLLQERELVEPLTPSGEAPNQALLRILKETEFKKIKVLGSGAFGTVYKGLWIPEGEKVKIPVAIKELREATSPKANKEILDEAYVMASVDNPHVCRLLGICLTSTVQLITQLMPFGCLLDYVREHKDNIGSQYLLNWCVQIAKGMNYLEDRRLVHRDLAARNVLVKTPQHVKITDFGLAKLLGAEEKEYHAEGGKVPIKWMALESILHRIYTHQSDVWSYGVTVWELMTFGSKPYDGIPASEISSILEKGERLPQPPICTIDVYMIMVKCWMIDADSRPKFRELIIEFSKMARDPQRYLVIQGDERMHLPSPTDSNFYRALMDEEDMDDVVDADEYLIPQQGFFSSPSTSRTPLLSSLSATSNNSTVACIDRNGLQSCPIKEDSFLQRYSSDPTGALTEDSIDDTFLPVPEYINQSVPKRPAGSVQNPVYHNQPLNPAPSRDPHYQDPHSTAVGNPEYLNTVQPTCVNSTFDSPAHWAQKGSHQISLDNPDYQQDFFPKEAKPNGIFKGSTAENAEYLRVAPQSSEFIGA
Chain of Vascular endothelial growth factor receptor 2 (P35968 whole entry): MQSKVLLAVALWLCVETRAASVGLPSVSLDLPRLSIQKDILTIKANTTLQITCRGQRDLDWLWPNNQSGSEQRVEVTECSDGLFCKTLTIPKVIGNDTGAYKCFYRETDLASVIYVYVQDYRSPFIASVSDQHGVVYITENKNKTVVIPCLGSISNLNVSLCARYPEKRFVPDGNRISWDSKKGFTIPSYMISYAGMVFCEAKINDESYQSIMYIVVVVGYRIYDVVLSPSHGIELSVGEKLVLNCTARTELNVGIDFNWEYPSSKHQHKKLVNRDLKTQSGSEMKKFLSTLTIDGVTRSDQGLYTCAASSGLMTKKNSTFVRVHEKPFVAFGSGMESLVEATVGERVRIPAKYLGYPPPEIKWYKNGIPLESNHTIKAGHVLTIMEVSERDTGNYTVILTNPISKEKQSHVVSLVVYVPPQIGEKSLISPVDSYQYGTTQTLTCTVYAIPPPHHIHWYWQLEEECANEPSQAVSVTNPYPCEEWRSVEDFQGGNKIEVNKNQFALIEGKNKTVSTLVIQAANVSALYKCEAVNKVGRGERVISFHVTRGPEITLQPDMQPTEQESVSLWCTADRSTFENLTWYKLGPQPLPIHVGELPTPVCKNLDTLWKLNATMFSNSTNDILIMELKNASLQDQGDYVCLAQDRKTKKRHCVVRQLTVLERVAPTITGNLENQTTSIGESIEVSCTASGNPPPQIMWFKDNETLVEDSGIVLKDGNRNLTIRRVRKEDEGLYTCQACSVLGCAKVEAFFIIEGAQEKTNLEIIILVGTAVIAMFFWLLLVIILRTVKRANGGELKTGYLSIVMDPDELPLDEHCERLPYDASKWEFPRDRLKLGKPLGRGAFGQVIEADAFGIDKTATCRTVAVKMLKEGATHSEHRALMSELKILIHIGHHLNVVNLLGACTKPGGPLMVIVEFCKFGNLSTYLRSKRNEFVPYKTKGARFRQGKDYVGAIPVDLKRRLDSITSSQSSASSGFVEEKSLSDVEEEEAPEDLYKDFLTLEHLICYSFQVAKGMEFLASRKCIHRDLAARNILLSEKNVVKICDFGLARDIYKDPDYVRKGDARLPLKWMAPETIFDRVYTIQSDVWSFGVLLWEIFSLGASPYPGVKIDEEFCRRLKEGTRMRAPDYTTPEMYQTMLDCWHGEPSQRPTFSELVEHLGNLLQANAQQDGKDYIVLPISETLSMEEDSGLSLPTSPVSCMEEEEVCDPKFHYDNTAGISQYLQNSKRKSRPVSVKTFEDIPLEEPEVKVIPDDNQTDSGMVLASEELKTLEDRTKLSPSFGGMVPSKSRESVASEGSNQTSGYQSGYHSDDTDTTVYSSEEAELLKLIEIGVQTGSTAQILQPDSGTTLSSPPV
Chain of RAC-alpha serine/threonine-protein kinase (Homo sapiens) (P31749 whole entry): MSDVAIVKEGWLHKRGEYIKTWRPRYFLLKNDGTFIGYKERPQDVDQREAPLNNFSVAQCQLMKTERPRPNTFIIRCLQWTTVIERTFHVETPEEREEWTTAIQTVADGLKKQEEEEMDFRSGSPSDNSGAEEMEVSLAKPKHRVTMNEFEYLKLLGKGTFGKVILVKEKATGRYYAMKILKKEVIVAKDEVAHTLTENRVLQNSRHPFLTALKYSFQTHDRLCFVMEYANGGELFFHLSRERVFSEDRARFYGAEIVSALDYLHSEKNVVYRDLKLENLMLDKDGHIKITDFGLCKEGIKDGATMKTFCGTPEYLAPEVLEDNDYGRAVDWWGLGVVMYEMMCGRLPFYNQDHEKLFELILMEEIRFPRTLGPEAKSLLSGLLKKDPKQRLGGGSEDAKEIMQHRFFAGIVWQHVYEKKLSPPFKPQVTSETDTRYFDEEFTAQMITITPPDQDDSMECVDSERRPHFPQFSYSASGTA

SMILES: Cc1[nH]c(/C=C2\C(=O)Nc3ccc(C(=O)NNc4ccccc4[N+](=O)[O-])cc32)c(C)c1CCC(=O)O
minimal effective concentration (HUVEC [1]): 50 µM | Activity (HUVEC [2]): 50 µM

SMILES: Cc1[nH]c(/C=C2\C(=O)Nc3ccc(C(=O)NNc4ccccc4Cl)cc32)c(C)c1CCC(=O)O
minimal effective concentration (HUVEC [1]): 50 µM

SMILES: Cc1[nH]c(/C=C2\C(=O)Nc3ccc(C(=O)NNc4ccc(C(F)(F)F)cc4)cc32)c(C)c1CCC(=O)O
minimal effective concentration (HUVEC [1]): 50 µM | Activity (HUVEC [2]): 50 µM

SMILES: Cc1[nH]c(/C=C2\C(=O)Nc3ccc(C(=O)NNc4ccc(C#N)cc4)cc32)c(C)c1CCC(=O)O
minimal effective concentration (HUVEC [1]): > 50 µM | Activity (HUVEC [2]): 50 µM

SMILES: Cc1[nH]c(/C=C2\C(=O)Nc3ccc(C(=O)NNc4ccccc4)cc32)c(C)c1CCC(=O)O
IC50 (HUVEC [1]): 27400 nM | minimal effective concentration (HUVEC [1]): 10 µM | Activity [3]: Active | Activity (HUVEC [4]): Active | Activity [5]: Active | IC50 [6]: 100 nM | IC50 [7]: 3480 nM | Activity (HUVEC [8]): Dose-dependent effect | IC50 [9]: 70 nM | Activity (HUVEC [2]): 50 µM | IC50 [10]: 40 nM

IC50 [6]: 520 nM | IC50 [7]: > 100000 nM | IC50 [9]: 930 nM | IC50 [10]: 780 nM
SMILES: COc1cc(OC)cc(-c2ccc3c(c2)NC(=O)/C3=C\c2[nH]c(C)c(CCC(=O)O)c2C)c1
IC50 (HUVEC [1]): 18200 nM

IC50 [10]: 50 nM
SMILES: Cc1[nH]c(/C=C2\C(=O)Nc3ccccc32)c(C)c1CCC(=O)O [ORANTINIB]
IC50 (HUVEC [1]): > 50000 nM | minimal effective concentration (HUVEC [1]): 10 µM

Reference: ChEMBL document CHEMBL1143293, “5-Substituted pyrido[2,3-d]pyrimidine, an inhibitor against three receptor tyrosine kinases” (Bioorg Med Chem Lett, 2009)
